Measured values published in ChEMBL document CHEMBL4834403, “Design and Synthesis of Novel Epigenetic Inhibitors Targeting Histone Deacetylases, DNA Methyltransferase 1, and Lysine Methyltransferase G9a with In Vivo Efficacy in Multiple Myeloma” (J Med Chem, 2021).
Activity calls are given as the source filed them. No cut-off for these calls is given here.

Assays:
[1] = target: T1, Histone-lysine N-methyltransferase EHMT2 (Homo sapiens, UniProt Q96KQ7); assay: Inhibition of human G9a enzyme using histone monomethyl-H3K9 peptide as substrate incubated for 1 hr in presence of SAM by TR-FRET assay
T1 sequence (Q96KQ7 whole entry): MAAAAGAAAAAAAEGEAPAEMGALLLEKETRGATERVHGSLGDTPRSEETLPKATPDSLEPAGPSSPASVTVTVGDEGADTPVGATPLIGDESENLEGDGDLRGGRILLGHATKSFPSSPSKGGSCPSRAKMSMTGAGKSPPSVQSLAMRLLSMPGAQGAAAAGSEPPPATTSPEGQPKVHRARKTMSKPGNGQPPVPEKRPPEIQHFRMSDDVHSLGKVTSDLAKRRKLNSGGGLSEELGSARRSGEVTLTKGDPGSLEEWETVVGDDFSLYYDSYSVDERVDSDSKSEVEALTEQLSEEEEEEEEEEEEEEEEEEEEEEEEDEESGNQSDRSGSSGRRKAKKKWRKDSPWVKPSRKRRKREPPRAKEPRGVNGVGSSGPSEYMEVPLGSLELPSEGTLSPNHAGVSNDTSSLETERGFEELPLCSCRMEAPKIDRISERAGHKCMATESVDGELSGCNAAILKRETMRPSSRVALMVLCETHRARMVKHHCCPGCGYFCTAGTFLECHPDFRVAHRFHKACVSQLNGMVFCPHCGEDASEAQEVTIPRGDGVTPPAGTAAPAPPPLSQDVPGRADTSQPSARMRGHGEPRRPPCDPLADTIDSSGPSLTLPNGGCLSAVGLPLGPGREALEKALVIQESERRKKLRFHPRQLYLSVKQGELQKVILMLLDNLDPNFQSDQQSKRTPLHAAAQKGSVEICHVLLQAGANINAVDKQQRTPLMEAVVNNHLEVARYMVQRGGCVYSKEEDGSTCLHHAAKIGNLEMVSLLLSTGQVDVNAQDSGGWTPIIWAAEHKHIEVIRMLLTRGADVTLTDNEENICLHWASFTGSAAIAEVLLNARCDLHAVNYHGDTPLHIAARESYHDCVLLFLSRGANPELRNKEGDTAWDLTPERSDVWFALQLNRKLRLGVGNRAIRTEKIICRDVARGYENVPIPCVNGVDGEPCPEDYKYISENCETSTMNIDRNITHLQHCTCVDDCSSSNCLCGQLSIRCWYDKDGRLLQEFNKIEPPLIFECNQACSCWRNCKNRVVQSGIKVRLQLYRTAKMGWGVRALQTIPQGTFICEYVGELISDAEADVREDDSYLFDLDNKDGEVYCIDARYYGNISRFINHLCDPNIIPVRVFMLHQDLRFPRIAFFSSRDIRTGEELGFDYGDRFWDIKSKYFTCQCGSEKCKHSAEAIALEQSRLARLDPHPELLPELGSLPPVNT

[2] = target: Histone deacetylase 3/Nuclear receptor corepressor 2 (HDAC3/NCoR2) (Homo sapiens, UniProt O15379); assay: Inhibition of full length human C-terminal His-tagged HDAC3/human N-terminal GST-agged NCOR2 using fluorogenic acetylated peptide as substrate incubated for 30 mins by fluorescence plate reader assay; format: protein-complex assay
[3] = target: DNA (cytosine-5)-methyltransferase 1 (Homo sapiens, UniProt P26358); assay: Inhibition of human DNMT1 enzyme using polydeoxy-inosine polydeoxy-cytosine DNA as substrate incubated for 15 mins in presence of SAM by TR-FRET assay
[4] = target: Histone deacetylase 1 (Homo sapiens, UniProt Q13547); assay: Inhibition of full length human C-terminal His-tagged/C-terminal Flag-tagged HDAC1 using fluorogenic acetylated peptide as substrate incubated for 30 mins by fluorescence plate reader assay
[5] = test system: THLE-2; assay: Cytotoxicity against human THLE-2 cells assessed as decrease in cell viability measured after 72 hrs by Vialight-plus cell proliferation assay; format: cell-based; settings: thle-2, 72 h
How it was run: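 Human THLE-2 cells exposed to compound for 72 h. Cytotoxicity reported as LC50 and pLC50, averaged from at least two independent experiments on different days.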

[6] = target: Histone deacetylase 2 (Homo sapiens, UniProt Q92769)
[7] = target: T2, Protein deacetylase HDAC6 (Homo sapiens, UniProt Q9UBN7); assay: Inhibition of full length human N-terminal GST-tagged HDAC6 using fluorogenic acetylated peptide as substrate incubated for 30 mins by fluorescence plate reader assay
T2 sequence (Q9UBN7 whole entry): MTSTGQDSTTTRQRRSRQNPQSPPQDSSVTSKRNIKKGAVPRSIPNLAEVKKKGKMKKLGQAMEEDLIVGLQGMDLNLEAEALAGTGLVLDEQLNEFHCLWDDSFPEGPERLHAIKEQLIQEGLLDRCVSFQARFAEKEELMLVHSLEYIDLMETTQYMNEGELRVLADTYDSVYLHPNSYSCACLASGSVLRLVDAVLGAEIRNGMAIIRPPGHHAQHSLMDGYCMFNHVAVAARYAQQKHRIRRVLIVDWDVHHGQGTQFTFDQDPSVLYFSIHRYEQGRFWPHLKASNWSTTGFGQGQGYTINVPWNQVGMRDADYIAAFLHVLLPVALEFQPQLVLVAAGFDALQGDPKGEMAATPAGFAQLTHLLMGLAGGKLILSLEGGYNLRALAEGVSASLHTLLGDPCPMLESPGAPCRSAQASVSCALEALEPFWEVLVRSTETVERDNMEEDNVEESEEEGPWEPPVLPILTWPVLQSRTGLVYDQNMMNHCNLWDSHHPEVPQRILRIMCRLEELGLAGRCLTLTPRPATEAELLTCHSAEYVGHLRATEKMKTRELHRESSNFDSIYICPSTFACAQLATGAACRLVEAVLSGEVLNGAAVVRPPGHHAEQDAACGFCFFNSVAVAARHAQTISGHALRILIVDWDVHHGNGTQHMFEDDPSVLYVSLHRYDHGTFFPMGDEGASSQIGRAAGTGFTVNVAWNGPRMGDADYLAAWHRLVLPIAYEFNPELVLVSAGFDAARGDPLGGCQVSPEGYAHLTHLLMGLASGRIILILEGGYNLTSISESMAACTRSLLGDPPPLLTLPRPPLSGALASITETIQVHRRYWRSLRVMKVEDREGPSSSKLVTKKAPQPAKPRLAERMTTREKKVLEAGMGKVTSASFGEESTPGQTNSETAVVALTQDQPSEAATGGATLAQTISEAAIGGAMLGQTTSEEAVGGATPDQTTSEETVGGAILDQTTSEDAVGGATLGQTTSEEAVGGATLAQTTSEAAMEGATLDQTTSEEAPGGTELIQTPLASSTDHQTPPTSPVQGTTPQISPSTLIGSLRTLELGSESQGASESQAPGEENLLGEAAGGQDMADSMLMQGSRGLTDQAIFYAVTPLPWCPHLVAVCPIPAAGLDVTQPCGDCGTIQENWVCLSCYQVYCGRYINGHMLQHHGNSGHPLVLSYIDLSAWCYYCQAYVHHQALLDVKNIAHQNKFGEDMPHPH

[8] = test system: MM1.S; assay: Antiproliferative activity against human MM1.S cells assessed as inhibition of cell proliferation measured up to 72 hrs by CellTiter96 Aqueous one reagent based assay; format: functional
[9] = Permeability of the compound in PBS/EtOH buffer (70:30) incubated for 18 hrs by UV plate reader based PAMPA assay; format: ADME; settings: read-out: permeability
[10] = target: T3, Histone-lysine N-methyltransferase EHMT2 (Homo sapiens) (UniProt Q96KQ7); assay: Inhibition of G9A in human MM1.S cells assessed as decrease in H3K9Me2 levels up to 50 uM after 48 hrs by Western blot analysis; format: cell-based; settings: dose microM <=50, time 48.0 hrs
T3 sequence (whole entry): T1 sequence (Q96KQ7 whole entry)
How it was run: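 MM1.S cells exposed 48 h across a concentration range. Global H3K9Ac and H3K9me2 read by Western blot; run in duplicate.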

[11] = time hrs <=72, read-out: pGI50 (converted)

Sequence of Histone deacetylase 3/Nuclear receptor corepressor 2 (HDAC3/NCoR2) (O15379 whole entry): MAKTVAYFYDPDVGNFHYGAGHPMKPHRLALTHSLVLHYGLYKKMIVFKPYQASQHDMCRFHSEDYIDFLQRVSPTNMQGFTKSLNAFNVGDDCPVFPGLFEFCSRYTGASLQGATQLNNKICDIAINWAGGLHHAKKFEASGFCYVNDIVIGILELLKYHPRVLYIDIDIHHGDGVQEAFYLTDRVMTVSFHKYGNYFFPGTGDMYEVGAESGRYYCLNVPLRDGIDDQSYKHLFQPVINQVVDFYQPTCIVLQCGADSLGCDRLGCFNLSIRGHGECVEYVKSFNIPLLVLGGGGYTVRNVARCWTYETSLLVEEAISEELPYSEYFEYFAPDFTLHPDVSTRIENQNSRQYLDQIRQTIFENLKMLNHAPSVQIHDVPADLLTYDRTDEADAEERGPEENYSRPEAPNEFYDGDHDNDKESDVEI
Sequence of Histone deacetylase 3/Nuclear receptor corepressor 2 (HDAC3/NCoR2) (Q9Y618 whole entry, further chain): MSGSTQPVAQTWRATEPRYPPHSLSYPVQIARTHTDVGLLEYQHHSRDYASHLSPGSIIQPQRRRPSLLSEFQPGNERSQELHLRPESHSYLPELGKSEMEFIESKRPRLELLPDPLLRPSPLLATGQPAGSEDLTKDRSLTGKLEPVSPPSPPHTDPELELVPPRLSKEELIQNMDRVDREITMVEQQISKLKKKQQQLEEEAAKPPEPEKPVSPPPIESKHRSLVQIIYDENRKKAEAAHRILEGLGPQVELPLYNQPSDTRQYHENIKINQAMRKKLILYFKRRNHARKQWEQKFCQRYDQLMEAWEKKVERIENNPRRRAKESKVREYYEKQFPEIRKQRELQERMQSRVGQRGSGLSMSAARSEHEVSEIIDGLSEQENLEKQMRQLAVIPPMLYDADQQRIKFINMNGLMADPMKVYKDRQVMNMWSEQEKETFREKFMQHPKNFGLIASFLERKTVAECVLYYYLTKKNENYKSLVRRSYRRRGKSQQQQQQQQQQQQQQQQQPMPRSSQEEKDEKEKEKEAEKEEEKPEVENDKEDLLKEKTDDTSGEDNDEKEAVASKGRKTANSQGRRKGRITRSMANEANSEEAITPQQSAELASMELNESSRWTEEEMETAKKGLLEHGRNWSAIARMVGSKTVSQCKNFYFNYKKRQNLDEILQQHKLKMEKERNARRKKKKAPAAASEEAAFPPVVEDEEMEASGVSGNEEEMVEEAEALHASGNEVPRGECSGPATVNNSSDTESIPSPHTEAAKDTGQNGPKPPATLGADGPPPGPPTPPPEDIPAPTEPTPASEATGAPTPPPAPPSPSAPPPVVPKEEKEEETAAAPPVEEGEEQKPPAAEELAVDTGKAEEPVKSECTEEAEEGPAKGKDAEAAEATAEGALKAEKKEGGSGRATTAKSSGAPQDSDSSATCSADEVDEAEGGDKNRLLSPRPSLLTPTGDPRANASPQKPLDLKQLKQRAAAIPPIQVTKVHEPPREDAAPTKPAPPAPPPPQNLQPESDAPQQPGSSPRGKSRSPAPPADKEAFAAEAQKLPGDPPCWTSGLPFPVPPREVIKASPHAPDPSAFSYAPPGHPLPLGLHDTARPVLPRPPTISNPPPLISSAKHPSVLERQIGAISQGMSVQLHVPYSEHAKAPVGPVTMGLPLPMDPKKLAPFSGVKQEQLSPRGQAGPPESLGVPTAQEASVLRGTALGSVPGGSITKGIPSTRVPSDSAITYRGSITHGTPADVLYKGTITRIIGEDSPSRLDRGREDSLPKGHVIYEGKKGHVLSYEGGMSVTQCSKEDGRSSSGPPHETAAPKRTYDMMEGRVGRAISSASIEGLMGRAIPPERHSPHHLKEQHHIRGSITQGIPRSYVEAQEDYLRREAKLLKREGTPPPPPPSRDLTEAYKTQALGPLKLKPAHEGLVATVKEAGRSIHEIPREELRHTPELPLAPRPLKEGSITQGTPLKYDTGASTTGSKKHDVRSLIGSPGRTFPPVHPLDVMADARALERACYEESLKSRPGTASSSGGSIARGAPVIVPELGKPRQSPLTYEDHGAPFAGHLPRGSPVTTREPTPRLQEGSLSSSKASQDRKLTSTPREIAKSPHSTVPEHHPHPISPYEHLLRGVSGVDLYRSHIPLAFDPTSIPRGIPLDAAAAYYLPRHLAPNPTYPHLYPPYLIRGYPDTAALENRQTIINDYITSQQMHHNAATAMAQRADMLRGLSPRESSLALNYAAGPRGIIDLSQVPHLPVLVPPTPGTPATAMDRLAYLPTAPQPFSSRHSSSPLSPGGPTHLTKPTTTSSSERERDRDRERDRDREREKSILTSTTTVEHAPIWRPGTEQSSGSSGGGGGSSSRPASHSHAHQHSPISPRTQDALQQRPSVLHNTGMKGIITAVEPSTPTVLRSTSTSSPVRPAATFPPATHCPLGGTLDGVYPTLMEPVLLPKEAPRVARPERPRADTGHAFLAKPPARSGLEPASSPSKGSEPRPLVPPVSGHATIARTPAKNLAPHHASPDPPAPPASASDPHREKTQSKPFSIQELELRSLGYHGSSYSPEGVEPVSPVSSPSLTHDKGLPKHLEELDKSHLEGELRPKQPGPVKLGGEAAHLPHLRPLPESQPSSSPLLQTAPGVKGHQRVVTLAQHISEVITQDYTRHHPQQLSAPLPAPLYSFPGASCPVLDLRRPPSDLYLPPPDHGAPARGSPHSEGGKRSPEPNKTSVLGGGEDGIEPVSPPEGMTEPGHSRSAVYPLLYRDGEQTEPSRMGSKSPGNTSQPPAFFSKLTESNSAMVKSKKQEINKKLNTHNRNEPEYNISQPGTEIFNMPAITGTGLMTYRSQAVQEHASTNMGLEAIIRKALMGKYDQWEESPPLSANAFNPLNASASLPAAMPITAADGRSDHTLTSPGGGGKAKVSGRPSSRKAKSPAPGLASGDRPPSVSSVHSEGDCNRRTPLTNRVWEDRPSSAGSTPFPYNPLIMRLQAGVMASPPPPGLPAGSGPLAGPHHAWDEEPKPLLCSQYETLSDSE
Sequence of Histone deacetylase 1 (Q13547 whole entry): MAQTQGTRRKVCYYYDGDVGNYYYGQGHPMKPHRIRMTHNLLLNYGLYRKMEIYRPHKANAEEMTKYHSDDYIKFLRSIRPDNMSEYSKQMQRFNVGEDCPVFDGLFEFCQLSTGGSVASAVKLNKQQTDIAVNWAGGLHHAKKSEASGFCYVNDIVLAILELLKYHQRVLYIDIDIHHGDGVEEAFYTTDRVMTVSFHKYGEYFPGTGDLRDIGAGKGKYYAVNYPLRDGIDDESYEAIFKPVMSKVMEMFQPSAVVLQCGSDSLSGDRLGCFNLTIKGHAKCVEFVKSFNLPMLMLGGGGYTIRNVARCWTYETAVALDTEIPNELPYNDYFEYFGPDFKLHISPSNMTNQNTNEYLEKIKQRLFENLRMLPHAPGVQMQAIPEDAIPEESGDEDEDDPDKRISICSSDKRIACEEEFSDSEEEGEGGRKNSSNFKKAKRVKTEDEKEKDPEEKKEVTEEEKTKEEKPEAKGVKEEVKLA
Sequence of DNA (cytosine-5)-methyltransferase 1 (P26358 whole entry): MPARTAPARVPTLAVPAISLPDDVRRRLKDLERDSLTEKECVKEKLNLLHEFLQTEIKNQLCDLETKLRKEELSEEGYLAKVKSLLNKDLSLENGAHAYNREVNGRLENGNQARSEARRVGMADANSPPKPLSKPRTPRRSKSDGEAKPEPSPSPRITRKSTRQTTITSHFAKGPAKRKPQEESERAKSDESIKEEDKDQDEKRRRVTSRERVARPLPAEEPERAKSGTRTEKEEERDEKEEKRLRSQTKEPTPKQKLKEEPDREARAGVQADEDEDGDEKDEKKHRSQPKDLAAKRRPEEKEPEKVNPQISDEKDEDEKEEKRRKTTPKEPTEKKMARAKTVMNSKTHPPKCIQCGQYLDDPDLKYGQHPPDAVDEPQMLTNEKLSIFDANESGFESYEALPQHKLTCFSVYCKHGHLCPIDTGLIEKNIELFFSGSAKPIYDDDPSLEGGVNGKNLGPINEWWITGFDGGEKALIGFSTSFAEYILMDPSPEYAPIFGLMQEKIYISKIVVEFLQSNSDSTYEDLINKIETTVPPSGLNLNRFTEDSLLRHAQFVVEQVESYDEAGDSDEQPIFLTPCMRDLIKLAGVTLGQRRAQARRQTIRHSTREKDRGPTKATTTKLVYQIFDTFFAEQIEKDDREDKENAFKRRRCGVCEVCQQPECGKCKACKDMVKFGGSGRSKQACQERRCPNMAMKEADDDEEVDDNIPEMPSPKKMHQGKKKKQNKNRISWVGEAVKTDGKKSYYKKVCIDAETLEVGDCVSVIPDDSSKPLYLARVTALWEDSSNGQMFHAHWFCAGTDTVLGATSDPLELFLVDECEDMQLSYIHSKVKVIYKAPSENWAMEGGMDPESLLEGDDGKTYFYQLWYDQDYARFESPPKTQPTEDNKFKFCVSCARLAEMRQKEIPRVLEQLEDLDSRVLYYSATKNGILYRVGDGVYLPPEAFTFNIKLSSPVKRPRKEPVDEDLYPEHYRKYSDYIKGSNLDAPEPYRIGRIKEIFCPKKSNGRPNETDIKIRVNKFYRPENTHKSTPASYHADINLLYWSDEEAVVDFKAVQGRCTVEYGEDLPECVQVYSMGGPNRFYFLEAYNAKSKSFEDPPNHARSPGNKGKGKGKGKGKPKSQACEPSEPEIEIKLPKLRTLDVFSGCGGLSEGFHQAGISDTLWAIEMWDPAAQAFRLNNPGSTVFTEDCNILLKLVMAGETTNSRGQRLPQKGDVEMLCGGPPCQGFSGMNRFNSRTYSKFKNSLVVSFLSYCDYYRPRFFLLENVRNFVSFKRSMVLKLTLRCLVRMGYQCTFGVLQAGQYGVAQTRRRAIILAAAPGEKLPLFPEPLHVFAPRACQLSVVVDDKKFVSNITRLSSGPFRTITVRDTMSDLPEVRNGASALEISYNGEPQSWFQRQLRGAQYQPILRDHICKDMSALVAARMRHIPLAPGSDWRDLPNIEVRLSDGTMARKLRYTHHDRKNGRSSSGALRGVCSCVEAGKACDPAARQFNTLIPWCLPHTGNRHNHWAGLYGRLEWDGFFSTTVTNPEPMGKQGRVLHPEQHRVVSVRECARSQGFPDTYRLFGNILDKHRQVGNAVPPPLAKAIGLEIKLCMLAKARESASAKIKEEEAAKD

inhibition [10]	Compound	IC50 [1] [nM]	IC50 [2] [nM]	IC50 [3] [nM]	IC50 [4] [nM]	LC50 [5] [nM]	pLC50 [5]	IC50 [6] [nM]	IC50 [7] [nM]	GI50 ([8]; time hrs <=72, read-out: GI50) [nM]	GI50 [8, 11] [nM]	Papp at 18 h [9] [×10⁻⁶ cm/s]
–	COc1cc2c(NCc3ccc(C(=O)NO)cc3)cc(-c3ccc(C)o3)nc2cc1OCCCN1CCCC1	471	21	795	9	11300	4.95	60	11	4500	4470	0.1
–	COc1cc2c(NC3CCN(C)CC3)cc(-c3ccc(C)o3)nc2cc1OCCCN1CCCC1	–	> 10000	–	> 10000	1780	5.75	> 10000	> 10000	1040	1070	–
–	COc1cc2nc(-c3ccc(C)o3)cc(NCC3CCC(C(=O)NO)CC3)c2cc1OC (centres undefined)	> 10000	206	2850	38	9600	5.02	274	41	5830	5750	0.393
–	COc1cc2nc(-c3ccc(C)o3)cc(NC3CCN(c4ncc(C(=O)NO)cn4)CC3)c2cc1OC	> 10000	73	7140	63	3090	5.51	409	343	1020	1020	0.596
–	COc1cc2nc(-c3ccc(C)o3)nc(NCC3CCN(c4ncc(C(=O)NO)cn4)CC3)c2cc1OC	> 10000	21	> 10000	7	–	–	38	506	–	–	–
–	COc1cc2nc(-c3ccc(C)o3)cc(NCc3ccc(C(=O)NO)cc3)c2cc1OC	> 10000	44	5400	14	2330	5.63	91	22	520	525	0.534
–	COc1cc2nc(-c3ccc(C)o3)cc(NCC3CCN(Cc4ccc(C(=O)NO)s4)CC3)c2cc1OC	> 10000	–	323	303	2227	5.65	–	66	1940	1950	0.401
–	COc1cc2nc(-c3ccc(C)o3)cc(NCC3CCN(Cc4ccc(C(=O)NO)cc4)CC3)c2cc1OC	> 10000	–	267	330	204	6.69	–	84	217	219	0.556
–	COc1cc2c(NC3CCN(c4ccc(C(=O)NO)cc4)CC3)cc(-c3ccc(C)o3)nc2cc1OCCCN1CCCC1	25	–	691	415	6656	5.18	–	133	> 10000	> 10000	0.014
–	COc1cc2c(NCC3CCN(C)CC3)cc(-c3ccc(C)o3)nc2cc1OCCCN1CCCC1	–	> 10000	–	> 10000	1300	5.89	> 10000	> 10000	3840	3800	–
Active	COc1cc2c(cc1OCCCN1CCCC1)N=C(N)C21CCC1	–	–	–	–	–	–	–	–	–	–	–
–	COc1cc2c(NCC3CCC(C(=O)NO)CC3)cc(-c3ccc(C)o3)nc2cc1OCCCN1CCCC1 (centres undefined)	55	109	531	22	26100	4.58	159	34	> 10000	> 10000	–
–	COc1cc2c(NCc3ccc(-c4ccc(C(=O)NO)cc4)cc3)cc(-c3ccc(C)o3)nc2cc1OCCCN1CCCC1	2240	–	2570	45	13500	4.87	–	127	1810	1820	0.11
–	COc1cc2nc(-c3ccc(C)o3)cc(NCC3C4CCC3CN(c3ncc(C(=O)NO)cn3)C4)c2cc1OC (centres undefined)	> 10000	33	1680	22	1350	5.87	125	239	459	457	0.959
